# pIC50: −log10 of the molar value.
# Columns and labels:
# Plasmodium falciparum [1] = assay: Antimalarial activity against chloroquine-sensitive Plasmodium falciparum 3D7 infected in human erythrocytes assessed as reduction in [3H]-hypoxanthine incorporation preincubated for 24 hrs followed by [3H]-hypoxanthine addition measured after 24 hrs by scintillation counting method; type: functional, cell-based
# Outline: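 P. falciparum 3D7 cultures were exposed to the compound for 48 h, with atovaquone as the reference control. IC50 was taken from three replicates.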
# Plasmodium falciparum [2] = assay: Antimalarial activity against chloroquine-resistant Plasmodium falciparum W2 infected in human erythrocytes after 48 hrs by YOYO-1 dye based flow cytometric analysis; type: functional, cell-based; conditions: W2, 48 h
# Outline: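 P. falciparum W2 cultures were exposed to the compound for 48 h, with artemisinin and chloroquine as reference controls. IC50 was taken from two independent replicates.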
Structure (SMILES),pIC50 (Plasmodium falciparum [1]),pIC50 (Plasmodium falciparum [2])
Cc1c(Oc2cnc(C(=O)N[C@H](CO)C3CC3)cn2)ccc2c1B(O)OC2,5.96,6.19
Cc1c(Oc2cnc(C(=O)NC3(CO)CC3)cn2)ccc2c1B(O)OC2,5.82,5.70
Cc1c(Oc2cnc(C(=O)N[C@@H](CO)c3ccccc3)cn2)ccc2c1B(O)OC2,6.79,6.99
Cc1c(Oc2cnc(C(=O)N[C@H](C)CO)cn2)ccc2c1B(O)OC2,6.07,6.03
Cc1c(Oc2cnc(C(=O)N(CCO)CCO)cn2)ccc2c1B(O)OC2,6.74,6.48
CCCC[C@H](CO)NC(=O)c1cnc(Oc2ccc3c(c2C)B(O)OC3)cn1,6.67,7.07
CSC[C@H](CO)NC(=O)c1cnc(Oc2ccc3c(c2C)B(O)OC3)cn1,7.13,7.43
Cc1c(Oc2cnc(C(=O)NCC(C)O)cn2)ccc2c1B(O)OC2 (stereo unspecified),5.96,5.89
CC[C@@H](NC(=O)c1cnc(Oc2ccc3c(c2C)B(O)OC3)cn1)C(C)(C)O,6.65,7.04
Cc1c(Oc2cnc(C(=O)NC(C)(C)CO)cn2)ccc2c1B(O)OC2,6.37,6.54
Cc1c(Oc2cnc(C(=O)N[C@@H](CO)Cc3ccccc3)cn2)ccc2c1B(O)OC2,6.30,6.94
Cc1c(Oc2cnc(C(=O)N[C@@H](CO)CS(C)(=O)=O)cn2)ccc2c1B(O)OC2,6.33,6.74
Cc1c(Oc2cnc(C(=O)N[C@H](C)C(C)(C)O)cn2)ccc2c1B(O)OC2,6.43,6.58
CCC[C@@H](CO)NC(=O)c1cnc(Oc2ccc3c(c2C)B(O)OC3)cn1,6.15,6.53
Cc1c(Oc2cnc(C(=O)N[C@H](CO)CCC(F)(F)F)cn2)ccc2c1B(O)OC2,6.02,6.45
CCC[C@@H](NC(=O)c1cnc(Oc2ccc3c(c2C)B(O)OC3)cn1)C(C)(C)O,6.26,6.59
Cc1c(Oc2cnc(C(=O)N[C@@H](C)CO)cn2)ccc2c1B(O)OC2,6.09,6.07

Structure (SMILES),pIC50 (Plasmodium falciparum [1]),pIC50 (Plasmodium falciparum [2])
Cc1c(Oc2cnc(C(=O)N[C@@H]3CCC[C@H]3O)cn2)ccc2c1B(O)OC2,6.61,6.88
Cc1c(Oc2cnc(C(=O)N[C@@H](CO)CCC(F)(F)F)cn2)ccc2c1B(O)OC2,6.32,6.64
CC[C@@H](CO)NC(=O)c1cnc(Oc2ccc3c(c2C)B(O)OC3)cn1,6.10,6.15
Cc1c(Oc2cnc(C(=O)N3CCNC[C@H]3CO)cn2)ccc2c1B(O)OC2,6.77,7.01
Cc1c(Oc2cnc(C(=O)N[C@@H](CO)C3CC3)cn2)ccc2c1B(O)OC2,6.23,6.31
CC[C@H](NC(=O)c1cnc(Oc2ccc3c(c2C)B(O)OC3)cn1)C(C)(C)O,6.08,6.55
Cc1c(Oc2cnc(C(=O)N(C)CCO)cn2)ccc2c1B(O)OC2,6.36,6.58
Cc1c(Oc2cnc(C(=O)N[C@H](CO)CC(F)(F)F)cn2)ccc2c1B(O)OC2,7.51,6.46
Cc1c(Oc2cnc(C(=O)N3CCNC[C@@H]3CO)cn2)ccc2c1B(O)OC2,6.82,6.99
Cc1c(Oc2cnc(C(=O)N3CCC(C)(O)C3)cn2)ccc2c1B(O)OC2 (stereo unspecified),6.50,6.86
Cc1c(Oc2cnc(C(=O)N[C@@H](C)C(C)(C)O)cn2)ccc2c1B(O)OC2,6.49,6.69
CCC[C@H](NC(=O)c1cnc(Oc2ccc3c(c2C)B(O)OC3)cn1)C(C)(C)O,6.66,6.89
Cc1c(Oc2cnc(C(=O)N[C@H](CO)C(C)C)cn2)ccc2c1B(O)OC2,5.70,6.11
Cc1c(Oc2cnc(C(=O)N[C@H]3CCC[C@@H]3O)cn2)ccc2c1B(O)OC2,6.27,6.83
CCC[C@H](CO)N(C)C(=O)c1cnc(Oc2ccc3c(c2C)B(O)OC3)cn1,6.60,7.32
COCCNC(=O)c1cnc(Oc2ccc3c(c2C)B(O)OC3)cn1,6.19,6.10

# Source: ChEMBL document CHEMBL4038305, “Benzoxaborole Antimalarial Agents. Part 5. Lead Optimization of Novel Amide Pyrazinyloxy Benzoxaboroles and Identification of a Preclinical Candidate” (J Med Chem, 2017)
